Results published in publication PMC8286339 (ACS chemical biology, 2021).
NAH = SAM mimic in which the sulfonium ion is replaced by a nitrogen atom; C3 = 3-carbon linker to the N-terminal alpha-amine

What was measured:
[1] = target: T1, HemK2/KMT9-Trm112 complex (Homo sapiens, UniProt Q9Y5N5); experiment: HemK2-Trm112 methylation inhibition assay; type: biochemical; conditions: read-out: inhibition of activity
T1 sequence (Q9Y5N5 1-214): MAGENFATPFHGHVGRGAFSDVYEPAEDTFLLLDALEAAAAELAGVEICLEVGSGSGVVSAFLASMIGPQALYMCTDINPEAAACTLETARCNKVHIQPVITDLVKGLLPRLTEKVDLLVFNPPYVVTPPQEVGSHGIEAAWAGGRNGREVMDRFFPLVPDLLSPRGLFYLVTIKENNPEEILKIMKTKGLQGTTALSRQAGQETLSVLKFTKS
T1 sequence (Q9UI30 1-125 partner): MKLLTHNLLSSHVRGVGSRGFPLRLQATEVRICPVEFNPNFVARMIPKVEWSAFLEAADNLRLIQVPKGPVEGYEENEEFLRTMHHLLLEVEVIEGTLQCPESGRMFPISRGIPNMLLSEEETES

[2] = target: protein N-terminal methyltransferase 1 (NTMT1), purified recombinant (human) (UniProt Q9BV86); experiment: SAHH-coupled fluorescence enzyme inhibition assay
NTMT1 [3] = target: T2, NTMT1 (Homo sapiens, UniProt Q9BV86); experiment: Pull-down from HeLa cell lysates with immobilized probe, anti-NTMT1 Western blot; type: binding; conditions: 700 mM NaCl wash
T2 sequence (Q9BV86 1-223): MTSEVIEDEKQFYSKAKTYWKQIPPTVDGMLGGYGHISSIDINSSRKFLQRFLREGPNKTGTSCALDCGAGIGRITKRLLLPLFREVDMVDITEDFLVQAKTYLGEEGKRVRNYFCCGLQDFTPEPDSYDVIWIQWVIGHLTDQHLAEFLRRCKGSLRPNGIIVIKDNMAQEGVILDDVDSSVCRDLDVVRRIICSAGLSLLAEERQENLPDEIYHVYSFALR
Method in brief: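 Lysate was incubated overnight with probe-loaded streptavidin resin, optionally with competitor (10 mM stock) added first; resin alone served as control. Washes used IP buffer, then 700 mM NaCl. Boiled-bead eluates were run on SDS-PAGE and blotted with anti-NTMT1 (1:1000, 4°C overnight) and HRP secondary, with ECL detection.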

NTMT1 [4] = target: T2, NTMT1; type: binding; conditions: probe immobilized on streptavidin beads
Method in brief: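 Biotinylated probe (100 µM) was loaded overnight onto streptavidin resin in 20 mM Tris, 50 mM KCl, pH 7.5. Purified NTMT1 was bound for 4 h in the same buffer plus 1 mM DTT, then washed until no protein was detected. Elution was stepwise with 500 mM, 1 M, 2 M and 4 M NaCl, moving to the next step once eluate protein approached 0 mg/mL.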

NTMT1 [5] = target: T2, NTMT1; conditions: read-out: Ki, app; previously developed NTMT1 bisubstrate inhibitors; cited from earlier work

In the case of Nc1ncnc2c1ncn2[C@@H]1O[C@H](C[C@@H](N)CC[C@H](N)C(=O)O)[C@@H](O)[C@H]1O [sinefungin], the inhibition at 100 µM [1] is reported as ~50%.

Compound NAH-C4-GPK (compound 4) (peptide) has a Ki [2] of 44 nM.

With NAH-C3-GPK (compound 3) (peptide) the Ki [2] was 41 nM.

With NAH-C3-GPKK-biotin [Probe 6] the “enrichment of NTMT1 from HeLa cell lysates” value (NTMT1 [3]) was “enriched” and the “salt concentration at which NTMT1 was eluted off the probe” value (NTMT1 [4]) was 4 M NaCl.

For CC[C@H](C)[C@H](NC(=O)[C@H](CCCNC(=N)N)NC(=O)[C@H](CCCCN)NC(=O)[C@@H]1CCCN1C(=O)CNCCCCN(CC[C@H](N)C(=O)O)C[C@H]1O[C@@H](n2cnc3c(N)ncnc32)[C@H](O)[C@@H]1O)C(=O)N[C@@H](C)C(N)=O [NAH-C4-GPKRIA], the Ki (NTMT1 [5]) is listed as 0.13 ± 0.04 nM.

For NAH-C3-PPKRIA ({NAH-C3}-PPKRIA-NH2), the Ki (NTMT1 [5]) is listed as 39 ± 10 nM.
